This is an account of results in ChEMBL document CHEMBL4261487, “Small structural changes of the imidazopyridine diacylglycerol acyltransferase 2 (DGAT2) inhibitors produce an improved safety profile” (Medchemcomm, 2017).

For orientation: IC50 means the concentration that inhibits the measured activity by half. Broadly, the clearance is the volume of plasma or blood freed of the substance per unit of time. Usually fraction unbound stands for the share of the substance not bound to proteins or other matrix.

Series [1] concerns Rattus norvegicus. Briefly: Toxicity in Wistar Han IGS rat assessed as increase in heart weight at 60 to 300 mg/kg, po qd administered for 1 month. It counts as organism-based. The following applies: in vivo. The essentials: (§1)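 Wistar Han rats, daily oral dosing for 14 days (5/sex/dose) or 1 month (10/sex/dose); microscopic findings reported as incidence by sex, plus organ weights.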

For series [2], the system named is Rattus norvegicus. In words: Unbound Cmax in Wistar Han IGS rat at 60 mg/kg, po qd administered for 1 month. It counts as ADME, organism-based. The following applies: in vivo. The gist of the method:
(§2)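 Wistar Han rats were dosed orally once daily for 14 days (exploratory, 5/sex/dose) or 1 month (toxicity, 10/sex/dose). Toxicokinetic satellite animals (3–4/sex/dose) were used, and steady-state systemic exposure is given as the mean of male and female values combined.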

The test system of series [3] is Canis familiaris. Briefly: Toxicity in telemetered beagle dog assessed as change in ECG intervals at 5 mg/kg administered via oral gavage measured over 24 hrs. It counts as organism-based, Canis lupus familiaris. The following applies: in vivo.
The test system of series [4] is Canis familiaris. Briefly: In vivo inhibition of DGAT2 in beagle dog assessed as coverage of in vitro IC50 for dog DGAT2 at 75 mg/kg, po qd administered for 14 days. It counts as functional, Canis lupus familiaris. On the set-up: scale not given: the % may be the effect or the level left. The essentials:
(§3)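 Beagle dogs, once-daily oral dosing for 14 days or 1 month; systemic exposure with sexes combined; coverage is the average % above dog DGAT2 IC50 at steady state over the 24 h dosing interval.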

For series [5], the system named is Canis familiaris. Briefly: Unbound Cmax in beagle dog at 2 mg/kg, po qd administered for 1 month. It counts as ADME, organism-based, Canis lupus familiaris. The following applies: in vivo. The essentials:
(§4)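 Beagle dogs were dosed orally once daily in a 14-day exploratory study or 1-month toxicity studies. Steady-state systemic exposure over the 24 h dosing interval is reported as the mean of male and female values combined.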

Series [6] relates to Canis familiaris. In words: Toxicity in telemetered beagle dog assessed as increase in diastolic pressure at 25 mg/kg administered via oral gavage measured over 24 hrs. The following applies: in vivo. It counts as organism-based, Canis lupus familiaris.
The subject of series [7] is Canis familiaris. Briefly: Toxicity in beagle dog assessed as decrease in food consumption at 100 mg/kg, po qd administered starting on day 11 post 150 mg/kg dosing period and continuing for 20 days. It counts as organism-based, Canis lupus familiaris. The following applies: in vivo, 480 h.
The test system of series [8] is Rattus norvegicus. In words: In vivo inhibition of DGAT2 in Wistar Han IGS rat assessed as coverage of in vitro IC50 for rat DGAT2 at 100 mg/kg, po qd administered for 14 days. It counts as functional. On the set-up: scale not given: the % may be the effect or the level left. The gist of the method:
(§5)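 Wistar Han rats, once-daily oral dosing for 14 days (exploratory, 5/sex/dose) or 1 month (10/sex/dose); toxicokinetics in 3–4/sex/dose with sexes combined; coverage is the average % above rat DGAT2 IC50 at steady state over the 24 h dosing interval.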

In series [9] the test system is Rattus norvegicus. In words: Unbound AUC in Wistar Han IGS rat at 100 mg/kg, po qd administered for 14 days. It counts as ADME, organism-based. The following applies: in vivo, 336 h. The essentials:
as §2

The subject of series [10] is Rattus norvegicus. In words: Unbound Cmax in Wistar Han IGS rat at 100 mg/kg, po qd administered for 14 days. It counts as ADME, organism-based. The following applies: in vivo, 336 h. The essentials: as §2
The subject of series [11] is Rattus norvegicus. Briefly: In vivo inhibition of DGAT2 in Wistar Han IGS rat assessed as coverage of in vitro IC50 for rat DGAT2 at 10 mg/kg, po qd administered for 14 days. It counts as functional. On the set-up: scale not given: the % may be the effect or the level left. The essentials:
as §5

The subject of series [12] is Canis familiaris. Briefly: Toxicity in telemetered beagle dog assessed as emesis at 20 mg/kg, iv administered as single bolus dose over 2 mins. It counts as organism-based, Canis lupus familiaris. The following applies: in vivo.
The test system of series [13] is Canis familiaris. In words: Unbound Cmax in telemetered beagle dog at 75 mg/kg administered via oral gavage measured over 24 hrs. It counts as ADME, organism-based, Canis lupus familiaris. The following applies: in vivo. The gist of the method: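 Telemetered Beagle dogs given oral doses, with blood pressure and heart rate monitored after dosing alongside plasma exposure.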

Series [14] relates to Canis familiaris. Briefly: Unbound AUC in beagle dog at 300 mg/kg, po qd administered for 14 days. It counts as ADME, organism-based, Canis lupus familiaris. The following applies: in vivo, 336 h. The essentials:
as §4

For series [15], the system named is Rattus norvegicus. In words: In vivo inhibition of DGAT2 in Wistar Han IGS rat assessed as coverage of in vitro IC50 for rat DGAT2 at 500 mg/kg, po qd administered for 14 days. It counts as functional. On the set-up: scale not given: the % may be the effect or the level left. The essentials:
as §5

Series [16] concerns Canis familiaris. In words: Toxicity in telemetered beagle dog assessed as increase in systolic pressure at 75 mg/kg administered via oral gavage measured over 24 hrs. The following applies: in vivo. It counts as organism-based, Canis lupus familiaris.
Series [17] has as its system Canis familiaris. In words: Unbound Cmax in beagle dog at 100 to 150 mg/kg, po qd administered for 1 month. The following applies: in vivo. It counts as ADME, organism-based, Canis lupus familiaris. The essentials: as §4
Series [18] has as its system Canis familiaris. In words: Toxicity in beagle dog assessed as decrease in body weight at 150 mg/kg, po qd administered for 10 days. The following applies: in vivo, 240 h. It counts as organism-based, Canis lupus familiaris.
Series [19] has as its system Rattus norvegicus. Briefly: Toxicity in Wistar Han IGS rat assessed as foamy macrophage accumulation in lung at 500 mg/kg, po qd administered for 14 days. The following applies: in vivo, 336 h. It counts as organism-based. The essentials: as §1
Series [20] concerns Rattus norvegicus. In words: In vivo inhibition of DGAT2 in Wistar Han IGS rat assessed as coverage of in vitro IC50 for rat DGAT2 at 60 mg/kg, po qd administered for 1 month. It counts as functional. On the set-up: scale not given: the % may be the effect or the level left. The essentials: as §5
Series [21] has as its system Rattus norvegicus. In words: In vivo inhibition of DGAT2 in Wistar Han IGS rat assessed as coverage of in vitro IC50 for rat DGAT2 at 300 mg/kg, po qd administered for 1 month. It counts as functional. On the set-up: scale not given: the % may be the effect or the level left. The essentials: as §5
Series [22] has as its system Canis familiaris. In words: Toxicity in telemetered beagle dog assessed as increase in heart rate at 25 mg/kg administered via oral gavage measured over 24 hrs. It counts as organism-based, Canis lupus familiaris. The following applies: in vivo.
The test system of series [23] is Rattus norvegicus. In words: Unbound AUC in Wistar Han IGS rat at 500 mg/kg, po qd administered for 14 days. It counts as ADME, organism-based. The following applies: in vivo, 336 h. The essentials: as §2
Series [24] relates to Canis familiaris. Briefly: In vivo inhibition of DGAT2 in beagle dog assessed as coverage of in vitro IC50 for dog DGAT2 at 2 mg/kg, po qd administered for 1 month. It counts as functional, Canis lupus familiaris. On the set-up: scale not given: the % may be the effect or the level left. The gist of the method:
as §3

A short description of series [25]: Thermodynamic solubility of the compound at pH 6.5. The following applies: buffer, read-out: Therm_solubility. It counts as physicochemical.
In series [26] the test system is Canis familiaris. In words: Unbound AUC in beagle dog at 3 mg/kg, po qd administered for 1 month. It counts as ADME, organism-based, Canis lupus familiaris. The following applies: in vivo. The gist of the method: as §4
In series [27] the test system is Canis familiaris. Briefly: Toxicity in telemetered beagle dog assessed as increase in systolic pressure at 25 mg/kg administered via oral gavage measured during 4 hrs of post dosing. It counts as organism-based, Canis lupus familiaris. The following applies: in vivo.
The target of series [28] is T1, Diacylglycerol O-acyltransferase 2 (Rattus norvegicus, UniProt Q5FVP8).
T1 sequence (Q5FVP8 whole entry): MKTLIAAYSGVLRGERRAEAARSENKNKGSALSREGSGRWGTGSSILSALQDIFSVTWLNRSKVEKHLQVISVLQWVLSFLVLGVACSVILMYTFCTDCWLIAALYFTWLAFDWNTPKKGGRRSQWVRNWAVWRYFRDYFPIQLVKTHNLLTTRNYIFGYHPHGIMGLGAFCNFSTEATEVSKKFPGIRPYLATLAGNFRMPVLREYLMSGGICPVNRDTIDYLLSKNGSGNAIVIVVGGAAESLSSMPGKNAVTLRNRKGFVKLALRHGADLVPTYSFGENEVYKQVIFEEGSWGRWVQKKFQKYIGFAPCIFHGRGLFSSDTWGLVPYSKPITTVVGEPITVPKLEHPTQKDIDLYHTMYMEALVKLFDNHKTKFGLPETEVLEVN
In words: Inhibition of rat DGAT2.

For series [29], the system named is Canis familiaris. Briefly: Toxicity in telemetered beagle dog assessed as increase in diastolic pressure at 25 mg/kg administered via oral gavage measured during 4 hrs of post dosing. It counts as organism-based, Canis lupus familiaris. The following applies: in vivo.
Series [30] can be described thus: Apparent intrinsic clearance in rat hepatocytes assessed per million cells. It counts as ADME, cell-based, Hepatocyte.
The test system of series [31] is Canis familiaris. Briefly: Unbound Cmax in beagle dog at 3 mg/kg, po qd administered for 1 month. The following applies: in vivo. It counts as ADME, organism-based, Canis lupus familiaris. The gist of the method: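 One-month dog toxicity study with once-daily oral dosing. Toxicity groups were 2/sex/dose, and unbound peak exposure was taken from toxicokinetic sampling.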

In series [32] the test system is Canis familiaris. Briefly: Toxicity in telemetered beagle dog assessed as increase in heart rate at 25 mg/kg administered via oral gavage measured during 4 hrs of post dosing. The following applies: in vivo. It counts as organism-based, Canis lupus familiaris.
Series [33] in a line: Plasma clearance in beagle dog at 1 mg/kg, iv. It counts as ADME, organism-based, Canis lupus familiaris.
A short description of series [34]: Fraction unbound in dog plasma. It counts as ADME, cell-free, Canis lupus familiaris.

Values after ≈ are worked out from the molar mass of the structure shown.

In the case of `CS(=O)(=O)O.O=C([C@@H]1CCCN(c2ccc3nc(C4(n5cc(Cl)cn5)CC4)[nH]c3n2)C1)N1CCCC1`, the Activity result is on record as “Toxic” in the series on Rattus norvegicus [1]; “Non-Toxic” with Canis familiaris [3]; 99% in the series with Canis familiaris [4]; “Non-Toxic” in the series with Canis familiaris [6]; “Non-Toxic” in the series with Canis familiaris [7]; 98% with Rattus norvegicus [8]. Also, the Activity in the series on Rattus norvegicus [11] is recorded as 75%; in the series with Canis familiaris [12], “Non-Toxic”; in the series on Rattus norvegicus [15], more than 99%; in the series on Canis familiaris [16], 5 mmHg; with Canis familiaris [18] it was “Toxic”; in the series on Rattus norvegicus [19], “Toxic”. In addition, the Activity is 98% with Rattus norvegicus [20], more than 99% in the series on Rattus norvegicus [21], 6 to 20 bpm in the series with Canis familiaris [22] and 60% in the series with Canis familiaris [24]. In addition, the fCmax came out at 5.47 µM in the series with Rattus norvegicus [2]; 305 nM in the series with Canis familiaris [5]; 4.65 µM in the series on Rattus norvegicus [10]; 7.51 µM in the series with Canis familiaris [13]; 16.3 µM in the series on Canis familiaris [17]. Moreover, the fAUC with Rattus norvegicus [9] was determined as 25600 ng·h/mL; in the series with Canis familiaris [14], 78300 ng·h/mL; in the series on Rattus norvegicus [23] it was 88300 ng·h/mL.

Consider `C[C@@H](c1nc2ccc(N3CCC[C@@H](C(=O)N4CCCC4)C3)nc2[nH]1)n1cc(Cl)cn1`, for which the solubility thermodynamic in [25] was 285 µg/mL (≈ 666 µM). Besides, the fAUC with Canis familiaris [26] is 797 ng·h/mL. Moreover, the Activity was determined as 6 mmHg in the series on Canis familiaris [27], 5 mmHg in the series on Canis familiaris [29] and 10 bpm in the series on Canis familiaris [32]. In addition, it took 155 nM to reach half-maximal inhibition in [28] (IC50). Besides, the “CLH(app)” value in series [30] was 12.7 µL/min. In addition, the fCmax in the series on Canis familiaris [31] is listed as 454 nM. The compound further showed a clearance in series [33] of 4 mL/min/kg. The unbound share (fraction unbound) in series [34] worked out at 0.12.
